Test results taken from ChEMBL document CHEMBL4382192, “Discovery of a potent dual ALK and EGFR T790M inhibitor” (Eur J Med Chem, 2017).

Experiments:
[1] = target: Cyclin-dependent kinase 4/cyclin D1 (Homo sapiens) (UniProt P11802+P24385); test: Binding affinity to wild-type human full length CDK4/cyclinD1 (M1 to E303 residues) expressed in mammalian expression system assessed as residual binding level at 1 uM by Kinomescan method relative to control
[2] = target: Calcium/calmodulin-dependent protein kinase kinase 2 (Homo sapiens) (UniProt Q96RR4); test: Binding affinity to wild-type human partial length CAMKK2 (D65 to V471 residues) expressed in bacterial expression system assessed as residual binding level at 1 uM by Kinomescan method relative to control
[3] = target: Receptor-interacting serine/threonine-protein kinase 4 (Homo sapiens) (UniProt P57078); test: Binding affinity to wild-type human partial length RIPK4 (M1 to V303 residues) expressed in mammalian expression system assessed as residual binding level at 1 uM by Kinomescan method relative to control
Receptor-interacting serine/threonine-protein kinase 4 (Homo sapiens), sequence (P57078 whole entry, the tested form may be a part): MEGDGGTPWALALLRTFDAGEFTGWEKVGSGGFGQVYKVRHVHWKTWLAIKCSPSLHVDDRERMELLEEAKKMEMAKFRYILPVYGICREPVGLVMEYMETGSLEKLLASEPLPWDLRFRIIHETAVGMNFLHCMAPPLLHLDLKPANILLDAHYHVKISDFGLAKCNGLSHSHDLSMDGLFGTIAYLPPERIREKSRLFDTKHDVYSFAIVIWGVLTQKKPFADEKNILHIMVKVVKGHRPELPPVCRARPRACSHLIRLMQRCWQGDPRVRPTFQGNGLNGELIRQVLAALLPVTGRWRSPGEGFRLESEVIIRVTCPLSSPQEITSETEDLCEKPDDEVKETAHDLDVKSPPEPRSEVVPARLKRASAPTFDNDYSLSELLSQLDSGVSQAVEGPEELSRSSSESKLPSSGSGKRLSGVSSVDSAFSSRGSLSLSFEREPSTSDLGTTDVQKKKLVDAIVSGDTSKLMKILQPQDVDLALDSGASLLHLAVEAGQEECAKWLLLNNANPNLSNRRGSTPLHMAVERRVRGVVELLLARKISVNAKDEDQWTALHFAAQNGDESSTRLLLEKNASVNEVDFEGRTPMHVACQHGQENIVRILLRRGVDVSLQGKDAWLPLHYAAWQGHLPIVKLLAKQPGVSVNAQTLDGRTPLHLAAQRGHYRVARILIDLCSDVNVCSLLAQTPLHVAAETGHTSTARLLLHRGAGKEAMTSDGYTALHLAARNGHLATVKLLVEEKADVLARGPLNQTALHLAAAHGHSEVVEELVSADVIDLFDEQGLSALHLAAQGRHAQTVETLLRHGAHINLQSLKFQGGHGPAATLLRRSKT

[4] = target: Fibroblast growth factor receptor 1 (Homo sapiens) (UniProt P11362); test: Binding affinity to wild-type human partial length FGFR1 (P357 to V669 residues) expressed in bacterial expression system assessed as residual binding level at 1 uM by Kinomescan method relative to control
Fibroblast growth factor receptor 1 (Homo sapiens), sequence (P11362 22-822 limits assumed): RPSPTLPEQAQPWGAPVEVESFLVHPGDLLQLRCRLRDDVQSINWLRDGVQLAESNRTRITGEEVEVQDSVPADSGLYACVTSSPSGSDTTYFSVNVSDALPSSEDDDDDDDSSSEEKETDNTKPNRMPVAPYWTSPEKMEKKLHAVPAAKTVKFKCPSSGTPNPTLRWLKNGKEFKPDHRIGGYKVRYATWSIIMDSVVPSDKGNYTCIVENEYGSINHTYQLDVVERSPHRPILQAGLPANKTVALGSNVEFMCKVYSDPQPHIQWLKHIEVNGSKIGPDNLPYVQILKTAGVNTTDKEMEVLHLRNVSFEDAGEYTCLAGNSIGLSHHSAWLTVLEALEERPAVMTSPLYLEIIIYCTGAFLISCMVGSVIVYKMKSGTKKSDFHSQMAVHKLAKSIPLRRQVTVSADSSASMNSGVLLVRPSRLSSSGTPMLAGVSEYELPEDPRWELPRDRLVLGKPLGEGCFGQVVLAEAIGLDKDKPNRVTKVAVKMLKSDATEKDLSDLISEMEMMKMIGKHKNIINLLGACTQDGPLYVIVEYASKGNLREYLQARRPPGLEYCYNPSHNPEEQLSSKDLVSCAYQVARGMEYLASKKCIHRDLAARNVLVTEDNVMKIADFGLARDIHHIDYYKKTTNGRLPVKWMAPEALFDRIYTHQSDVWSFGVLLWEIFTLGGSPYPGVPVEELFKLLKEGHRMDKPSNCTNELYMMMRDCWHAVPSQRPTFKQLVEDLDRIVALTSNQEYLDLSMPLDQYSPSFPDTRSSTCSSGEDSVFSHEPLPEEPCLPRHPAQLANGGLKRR

[5] = target: Cyclin-dependent kinase 13 (Homo sapiens) (UniProt Q14004); test: Binding affinity to wild-type human partial length CDC2L5 (H675 to S1054 residues) expressed in mammalian expression system assessed as residual binding level at 1 uM by Kinomescan method relative to control
[6] = target: Myosin light chain kinase family member 4 (Homo sapiens) (UniProt Q86YV6); test: Binding affinity to wild-type human partial length MYLK4 (V79 to S380 residues) expressed in bacterial expression system assessed as residual binding level at 1 uM by Kinomescan method relative to control
Myosin light chain kinase family member 4 (Homo sapiens), sequence (Q86YV6 whole entry, the tested form may be a part): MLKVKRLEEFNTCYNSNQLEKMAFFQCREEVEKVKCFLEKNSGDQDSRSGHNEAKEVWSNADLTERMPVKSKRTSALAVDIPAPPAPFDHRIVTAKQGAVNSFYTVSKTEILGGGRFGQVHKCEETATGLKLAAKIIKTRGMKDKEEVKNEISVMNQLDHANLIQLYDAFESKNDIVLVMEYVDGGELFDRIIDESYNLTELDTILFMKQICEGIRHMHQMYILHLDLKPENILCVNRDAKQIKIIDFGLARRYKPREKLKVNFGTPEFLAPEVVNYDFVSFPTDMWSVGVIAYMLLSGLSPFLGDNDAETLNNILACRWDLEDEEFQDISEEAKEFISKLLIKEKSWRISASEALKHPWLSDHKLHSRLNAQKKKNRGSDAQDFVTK

[7] = target: Ephrin type-A receptor 2 (Homo sapiens) (UniProt P29317); test: Binding affinity to wild-type human partial length EPHA2 (T593 to V891 residues) expressed in bacterial expression system assessed as residual binding level at 1 uM by Kinomescan method relative to control
[8] = target: Inhibitor of nuclear factor kappa-B kinase subunit beta (Homo sapiens) (UniProt O14920); test: Binding affinity to wild-type human full length IKK-beta (M1 to S756 residues) expressed in mammalian expression system assessed as residual binding level at 1 uM by Kinomescan method relative to control
Inhibitor of nuclear factor kappa-B kinase subunit beta (Homo sapiens), sequence (O14920 whole entry, the tested form may be a part): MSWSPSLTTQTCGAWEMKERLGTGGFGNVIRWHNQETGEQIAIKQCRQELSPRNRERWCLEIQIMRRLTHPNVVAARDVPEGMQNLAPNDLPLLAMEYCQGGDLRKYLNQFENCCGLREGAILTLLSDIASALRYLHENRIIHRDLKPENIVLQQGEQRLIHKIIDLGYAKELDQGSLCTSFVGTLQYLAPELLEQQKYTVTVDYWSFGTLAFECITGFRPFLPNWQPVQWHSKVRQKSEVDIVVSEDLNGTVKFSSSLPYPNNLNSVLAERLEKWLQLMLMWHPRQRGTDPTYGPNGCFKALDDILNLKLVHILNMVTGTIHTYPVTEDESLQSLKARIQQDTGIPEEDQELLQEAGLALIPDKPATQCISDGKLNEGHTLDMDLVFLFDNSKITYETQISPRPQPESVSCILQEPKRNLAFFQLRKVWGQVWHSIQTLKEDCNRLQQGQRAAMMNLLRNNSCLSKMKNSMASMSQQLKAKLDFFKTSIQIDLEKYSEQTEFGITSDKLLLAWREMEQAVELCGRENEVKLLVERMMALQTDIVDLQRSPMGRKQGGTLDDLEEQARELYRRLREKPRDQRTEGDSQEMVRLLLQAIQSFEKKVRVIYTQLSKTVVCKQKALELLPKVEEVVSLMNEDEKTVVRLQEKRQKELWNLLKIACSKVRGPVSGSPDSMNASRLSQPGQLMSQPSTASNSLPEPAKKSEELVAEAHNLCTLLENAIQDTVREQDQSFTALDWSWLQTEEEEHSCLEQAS
Outline: (§1)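 Single-point kinome-wide KINOMEscan binding panel, test compound at 1 μM, run by the provider's standard protocol.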

[9] = target: Serine/threonine-protein kinase B-raf (Homo sapiens) (UniProt P15056); test: Binding affinity to wild-type human partial length BRAF (S429 to E741 residues) expressed in mammalian expression system assessed as residual binding level at 1 uM by Kinomescan method relative to control
[10] = target: Tyrosine-protein kinase BTK (Homo sapiens) (UniProt Q06187); test: Binding affinity to wild-type human full length BTK (M1 to S659 residues) expressed in mammalian expression system assessed as residual binding level at 1 uM by Kinomescan method relative to control
Tyrosine-protein kinase BTK (Homo sapiens), sequence (Q06187 whole entry, the tested form may be a part): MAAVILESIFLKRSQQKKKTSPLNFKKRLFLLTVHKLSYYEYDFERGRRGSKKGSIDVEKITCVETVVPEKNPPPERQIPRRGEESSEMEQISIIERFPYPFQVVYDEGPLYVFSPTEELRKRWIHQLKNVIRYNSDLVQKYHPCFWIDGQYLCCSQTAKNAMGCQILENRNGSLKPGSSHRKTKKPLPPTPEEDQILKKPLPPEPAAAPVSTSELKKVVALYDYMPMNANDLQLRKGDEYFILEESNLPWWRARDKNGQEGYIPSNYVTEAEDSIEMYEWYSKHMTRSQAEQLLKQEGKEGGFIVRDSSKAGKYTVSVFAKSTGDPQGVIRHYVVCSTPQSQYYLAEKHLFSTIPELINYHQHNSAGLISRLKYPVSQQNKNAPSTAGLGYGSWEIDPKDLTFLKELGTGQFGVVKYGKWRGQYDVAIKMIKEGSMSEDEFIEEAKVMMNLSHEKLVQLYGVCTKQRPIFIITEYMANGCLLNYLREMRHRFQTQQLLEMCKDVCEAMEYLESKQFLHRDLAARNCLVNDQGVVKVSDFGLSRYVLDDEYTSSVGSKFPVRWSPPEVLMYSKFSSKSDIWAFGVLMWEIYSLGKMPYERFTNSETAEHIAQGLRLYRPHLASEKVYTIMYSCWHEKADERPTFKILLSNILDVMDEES

[11] = target: Mitotic checkpoint serine/threonine-protein kinase BUB1 (Homo sapiens) (UniProt O43683); test: Binding affinity to wild-type human partial length BUB1 (Q724 to K1085 residues) expressed in mammalian expression system assessed as residual binding level at 1 uM by Kinomescan method relative to control
Mitotic checkpoint serine/threonine-protein kinase BUB1 (Homo sapiens), sequence (O43683 whole entry, looked up, the tested form may be a part): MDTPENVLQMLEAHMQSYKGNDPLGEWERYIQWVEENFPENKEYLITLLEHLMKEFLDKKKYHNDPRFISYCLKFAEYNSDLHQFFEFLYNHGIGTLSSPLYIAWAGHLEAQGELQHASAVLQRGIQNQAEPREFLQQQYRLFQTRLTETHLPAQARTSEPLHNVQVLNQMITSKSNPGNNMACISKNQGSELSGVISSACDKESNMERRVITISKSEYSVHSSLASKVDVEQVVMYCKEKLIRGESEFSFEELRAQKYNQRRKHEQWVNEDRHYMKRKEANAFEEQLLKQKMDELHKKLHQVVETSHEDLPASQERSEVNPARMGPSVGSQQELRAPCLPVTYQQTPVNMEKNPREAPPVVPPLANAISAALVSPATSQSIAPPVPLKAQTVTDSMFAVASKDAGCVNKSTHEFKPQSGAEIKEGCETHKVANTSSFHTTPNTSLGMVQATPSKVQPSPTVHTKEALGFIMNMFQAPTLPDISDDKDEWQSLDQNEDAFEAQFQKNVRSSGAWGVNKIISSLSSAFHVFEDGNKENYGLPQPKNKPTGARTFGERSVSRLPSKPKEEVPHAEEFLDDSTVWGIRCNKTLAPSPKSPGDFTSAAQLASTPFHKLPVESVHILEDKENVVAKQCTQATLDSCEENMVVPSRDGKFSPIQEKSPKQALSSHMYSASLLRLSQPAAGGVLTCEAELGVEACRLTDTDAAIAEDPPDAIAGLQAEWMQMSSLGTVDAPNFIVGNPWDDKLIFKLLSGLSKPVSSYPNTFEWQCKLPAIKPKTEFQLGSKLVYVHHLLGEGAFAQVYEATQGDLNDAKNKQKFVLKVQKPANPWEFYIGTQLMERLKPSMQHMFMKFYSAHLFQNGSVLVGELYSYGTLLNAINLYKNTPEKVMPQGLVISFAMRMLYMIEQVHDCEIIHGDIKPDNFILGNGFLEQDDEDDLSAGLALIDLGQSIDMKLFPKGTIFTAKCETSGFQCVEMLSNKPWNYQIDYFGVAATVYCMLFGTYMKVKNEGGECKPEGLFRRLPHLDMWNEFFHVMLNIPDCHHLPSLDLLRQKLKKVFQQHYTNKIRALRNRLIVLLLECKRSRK

[12] = target: Receptor tyrosine-protein kinase erbB-4 (Homo sapiens, UniProt Q15303); test: Binding affinity to wild-type human partial length ERBB4 (L690 to K994 residues) expressed in bacterial expression system assessed as residual binding level at 1 uM by Kinomescan method relative to control
[13] = target: Mitogen-activated protein kinase kinase kinase 6 (Homo sapiens) (UniProt O95382); test: Binding affinity to wild-type human partial length ASK2 (M278 to R972 residues) expressed in mammalian expression system assessed as residual binding level at 1 uM by Kinomescan method relative to control
[14] = target: Serine/threonine-protein kinase ULK2 (Homo sapiens) (UniProt Q8IYT8); test: Binding affinity to wild-type human partial length ULK2 (M1 to S301 residues) expressed in mammalian expression system assessed as residual binding level at 1 uM by Kinomescan method relative to control
[15] = target: Casein kinase I isoform gamma-1 (Homo sapiens) (UniProt Q9HCP0); test: Binding affinity to wild-type human partial length CSNK1G1 (T15 to S353 residues) expressed in bacterial expression system assessed as residual binding level at 1 uM by Kinomescan method relative to control
[16] = tested on: Tyrosine-protein kinase ABL1 (Homo sapiens), P00519 [M351T]; test: Binding affinity to human phosphorylated ABL1 M351T mutant (S229 to K512 residues) expressed in mammalian expression system assessed as residual binding level at 1 uM by Kinomescan method relative to control
Outline: (§2)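 Kinome-wide selectivity panel run by the KINOMEscan method, with the test compound at a single concentration of 1 μM. Wild-type and mutant kinases were profiled in the same screen.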

[17] = target: Ribosomal protein S6 kinase alpha-5 (Homo sapiens) (UniProt O75582); test: Binding affinity to wild-type human partial length C-terminal RPS6KA5 kinase domain 2 (V390 to T718 residues) expressed in bacterial expression system assessed as residual binding level at 1 uM by Kinomescan method relative to control
[18] = target: Serine/threonine-protein kinase Nek7 (Homo sapiens) (UniProt Q8TDX7); test: Binding affinity to wild-type human full length NEK7 (M1 to S302 residues) expressed in bacterial expression system assessed as residual binding level at 1 uM by Kinomescan method relative to control; outline: as §1
[19] = target: Tyrosine-protein kinase Tec (Homo sapiens) (UniProt P42680); test: Binding affinity to wild-type human partial length TEC (L341 to D620 residues) expressed in bacterial expression system assessed as residual binding level at 1 uM by Kinomescan method relative to control
[20] = target: Tyrosine-protein kinase Fyn (Homo sapiens) (UniProt P06241); test: Binding affinity to wild-type human partial length FYN (T243 to L534 residues) expressed in bacterial expression system assessed as residual binding level at 1 uM by Kinomescan method relative to control
[21] = target: 5'-AMP-activated protein kinase catalytic subunit alpha-2 (Homo sapiens) (UniProt P54646); test: Binding affinity to wild-type human partial length AMPK alpha2 (M1 to E306 residues) expressed in bacterial expression system assessed as residual binding level at 1 uM by Kinomescan method relative to control
5'-AMP-activated protein kinase catalytic subunit alpha-2 (Homo sapiens), sequence (P54646 whole entry, looked up, the tested form may be a part): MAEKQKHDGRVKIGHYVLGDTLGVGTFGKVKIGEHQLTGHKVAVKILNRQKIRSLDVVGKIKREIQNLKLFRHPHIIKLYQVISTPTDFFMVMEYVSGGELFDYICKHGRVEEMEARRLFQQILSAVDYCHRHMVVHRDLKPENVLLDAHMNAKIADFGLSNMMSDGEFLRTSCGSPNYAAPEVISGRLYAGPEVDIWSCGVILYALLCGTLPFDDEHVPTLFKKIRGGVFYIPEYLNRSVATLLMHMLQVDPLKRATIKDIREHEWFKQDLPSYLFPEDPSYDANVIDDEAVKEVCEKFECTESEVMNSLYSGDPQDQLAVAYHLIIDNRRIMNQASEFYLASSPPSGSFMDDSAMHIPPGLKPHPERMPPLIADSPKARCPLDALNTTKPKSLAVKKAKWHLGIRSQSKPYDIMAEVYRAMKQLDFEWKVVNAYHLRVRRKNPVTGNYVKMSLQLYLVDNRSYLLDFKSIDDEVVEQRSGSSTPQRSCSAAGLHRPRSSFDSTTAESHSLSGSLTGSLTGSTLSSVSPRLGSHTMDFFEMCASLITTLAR

[22] = target: Serine/threonine-protein kinase TAO1 (Homo sapiens) (UniProt Q7L7X3); test: Binding affinity to wild-type human partial length TAOK1 (M1 to A320 residues) expressed in mammalian expression system assessed as residual binding level at 1 uM by Kinomescan method relative to control
[23] = tested on: Tyrosine-protein kinase ABL1 (Homo sapiens), P00519 [F317I]; test: Binding affinity to human phosphorylated ABL1 F317I mutant (S229 to K512 residues) expressed in mammalian expression system assessed as residual binding level at 1 uM by Kinomescan method relative to control; outline: as §2

## C=CC(=O)Nc1cc(Nc2ncc(Cl)c(Nc3ccccc3S(=O)(=O)C(C)C)n2)c(OC)cc1N(C)CCN(C)C
[1]
  Activity: 94%
[2]
  Activity: 1.6%
[3]
  Activity: 72%
[4]
  Activity: 3.7%
[5]
  Activity: 91%
[6]
  Activity: 98%
[7]
  Activity: 75%
[8]
  Activity: 96%
[9]
  Activity: 95%
[10]
  Activity: 0%
[11]
  Activity: 87%
[12]
  Activity: 0%
[13]
  Activity: 21%
[14]
  Activity: 4.3%
[15]
  Activity: 74%
[16]
  Activity: 9.5%
[17]
  Activity: 64%
[18]
  Activity: 72%
[19]
  Activity: 1%
[20]
  Activity: 46%
[21]
  Activity: 23%
[22]
  Activity: 0.45%
[23]
  Activity: 2.8%
